Calls of active or inactive are those of the source.

This note sets out measurements from ChEMBL document CHEMBL4261484, “Design, synthesis and anticonvulsant-analgesic activity of new N-[(phenoxy)alkyl]- and N-[(phenoxy)ethoxyethyl]aminoalkanols” (Medchemcomm, 2017).

Data set [1] has as its system Mus musculus. Put plainly: Anticonvulsant activity in mouse assessed as protection against maximal electroshock-induced seizures at 100 mg/kg, ip. Type of data set: functional, organism-based. Summed up: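 Mice dosed ip; maximal seizures induced by auricular electroshock (25 mA, 500 V, 50 Hz, 0.2 s). Endpoint: hind-limb tonic extension; animals without it scored protected. Read-out is number protected over number tested.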
(The maximal electroshock test induces tonic seizures with an electrical stimulus.)

For data set [2], the system named is Mus musculus. Description: Toxicity in mouse at 100 mg/kg, ip measured during maximal electroshock seizure test. It is filed as organism-based. The conditions noted are these: in vivo.
The subject of data set [3] is Mus musculus. Put plainly: Toxicity in mouse at 60 mg/kg, ip measured during maximal electroshock seizure test. It is filed as organism-based. The conditions noted are these: in vivo.
For data set [4], the system named is Mus musculus. Put plainly: Toxicity in mouse at 80 mg/kg, ip measured during maximal electroshock seizure test. The conditions noted are these: in vivo. Type of data set: organism-based.
Data set [5] has as its system Mus musculus. Description: Anticonvulsant activity in ip dosed mouse assessed as protection against maximal electroshock-induced seizures. It is filed as functional. Summed up: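 Mice were dosed ip. Maximal seizures were induced by auricular electrodes (25 mA, 500 V, 50 Hz, 0.2 s). Absence of hind-limb tonic extension counted as protection. […] Motor impairment was scored on a 10 rpm rotarod, giving TD50 the same way.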

The nature of data set [6]: Neurotoxicity in ip dosed mouse assessed as motor impairment measured for one min by rotarod test. It is filed as toxicity, organism-based. The conditions noted are these: in vivo. In a few lines: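 Mice trained on an accelerating rotarod, then tested at least 24 h later after ip pretreatment, on a rod turning at 10 rpm. Neurotoxicity was scored as failure to stay on the rod for one minute. Read-out is mice impaired over mice tested.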
(Falling from the rotarod earlier than controls is read as motor impairment.)

A short description of data set [7]: Protection index, ratio of TD50 for neurotoxicity in ip dosed mouse by rotarod test to ED50 for anticonvulsant activity in mouse by maximal electroshock seizure test. It is filed as toxicity, organism-based. Particulars: in vivo, read-out: Ratio TD50/ED50.
For data set [8], the system named is Mus musculus. Put plainly: Anticonvulsant activity in mouse assessed as current strength required to induce tonic hind-limb extension in 50% of the animals at 30 mg/kg, ip by maximal electroshock seizure threshold test (reference value: 6.05 to 8.13 mA). Type of data set: functional.
Data set [9] relates to Mus musculus. Put plainly: Anticonvulsant activity in mouse assessed as increase in electroconvulsive threshold at 30 mg/kg, ip by maximal electroshock seizure threshold test relative to control. It is filed as functional.
In data set [10] the test system is Mus musculus. Description: Anticonvulsant activity in mouse assessed as protection against subcutaneous pentylenetetrazole-induced seizures by measuring latency time of tonic seizures at 100 mg/kg, ip measured for 30 mins post pentylenetetrazole challenge at 0.5 hrs after compound dosing (reference value: 562.8 to 614.9 secs). Type of data set: functional.
The test system of data set [11] is Mus musculus. Description: Anticonvulsant activity in mouse assessed as protection against subcutaneous pentylenetetrazole-induced seizures at 100 mg/kg, ip measured for 30 mins post pentylenetetrazole challenge at 0.5 hrs after compound dosing relative to control. Type of data set: functional.
Data set [12] deals with Mus musculus. Put plainly: Analgesic activity in mouse assessed as decrease in time of paw licking during phase 1 at 69 mg/kg, ip measured for 5 mins by formalin test relative to control. It is filed as functional. The arrangement: scale not given: the % may be the effect or the level left. Summed up:
(§1)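 Formalin test in mice: 20 μL of 5% formalin injected intraplantarly into the right hind paw. Each mouse was observed alone in a glass beaker for 30 min. Time (s) spent licking or biting the injected paw was recorded at 0–5 min (acute phase) and 15–30 min (inflammatory phase).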

In data set [13] the test system is Mus musculus. Description: Analgesic activity in mouse assessed as decrease in time of paw licking during phase 2 at 69 mg/kg, ip measured for 15 to 30 mins by formalin test relative to control. Type of data set: functional. More on the design: scale not given: the % may be the effect or the level left. In a few lines:
as §1

In data set [14] the test system is Mus musculus. Description: Toxicity in mouse assessed as effect on spontaneous activity at 69 mg/kg, ip measured for 30 mins by photoresistor actometer relative to control. It is filed as organism-based. Particulars: in vivo, 0.5 h. Summed up:
(§2)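 Mice dosed ip; locomotor activity by photoresistor actometers counting light-beam interruptions. Each mouse was habituated 30 min in a cage, then crossings were counted over a 30 min session. Data are mean ± SEM and % change vs control; unpaired t test.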

For data set [15], the system named is Mus musculus. Description: Neurotoxicity in mouse assessed as motor impairment by measuring time of escaping from chimney at 69 mg/kg, ip measured for 60 secs (reference value: 8.87 +/- 1.79 secs). Type of data set: toxicity, organism-based. Particulars: in vivo, 1 min. In a few lines: (§3)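 Mice dosed ip; trained, selected animals placed in a horizontal tube 25 cm long and 2.5 cm in diameter, then tube reversed so mice must climb out backward. Read-outs: escape time (s) ± SEM and % animals losing coordination versus control. Unpaired t test.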

Data set [16] deals with Mus musculus. Description: Neurotoxicity in mouse assessed as motor impairment by measuring loss of coordination at 69 mg/kg, ip measured for 60 secs by chimney test relative to control. The conditions noted are these: in vivo, 1 min. It is filed as toxicity, organism-based. In a few lines:
as §3

Data set [17] deals with HepG2. Description: Cytotoxicity against human HepG2 cells assessed as effect on cell viability at 10 to 250 uM after 24 hrs by MTT assay. Type of data set: cell-based. Particulars: hepg2, 24 h. Summed up:
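HepG2 cells grown in MEM with 10% FBS (37 °C, 5% CO2) and seeded at 1 × 10^4. After overnight culture, exposed to 10–250 μM for 24 h. MTT for 3 h, formazan dissolved, OD 570 nm. Viability is % of control ± SEM from three independent experiments.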
On the technique in general: Tetrazolium assays rely on reduction of a dye to a coloured formazan, in cell work by metabolically active cells.

For data set [18], the system named is HepG2. Put plainly: Cytotoxicity against human HepG2 cells assessed as effect on cell viability at 10 to 250 uM after 24 hrs by neutral red assay. Type of data set: cell-based. Particulars: hepg2, 24 h. In a few lines: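 HepG2 cells seeded at 5 × 10^4 per well, then after 24 h given medium with 10–250 μM for 24 h. Viability by neutral red staining, OD 570 nm. Results are % of control ± SEM, three independent experiments.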

Data set [19] is described as follows: Cytotoxicity against mouse CRL-2541 cells assessed as effect on cell viability at 10 to 250 uM after 24 hrs by MTT assay. Type of data set: cell-based.
In data set [20] the test system is SH-SY5Y. Description: Cytotoxicity against human SH-SY5Y cells 10^-8 to 10^-4 M after 72 hrs by LDH release assay. It is filed as cell-based. In a few lines: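 SH-SY5Y cells grown in DMEM with 10% FBS, then seeded at 15000 per well in 1% FBS a day ahead. Treated with 10^-8 to 10^-4 M (water-dissolved) for 72 h, with vehicle controls and triton as positive control. LDH in medium read at 490 nm, expressed as % of vehicle-treated cells. Dunnett's test after one-way ANOVA.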

Data set [21] concerns SH-SY5Y. Description: Cytotoxicity against human SH-SY5Y cells 10^-8 to 10^-4 M after 24 hrs by MTT assay. Type of data set: cell-based.
The subject of data set [22] is SH-SY5Y. Put plainly: Potentiation of H2O2-induced cytotoxicity against human SH-SY5Y cells at 10^-8 to 10^-6 M after 72 hrs by LDH release assay. It is filed as cell-based. In a few lines:
(§4)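 SH-SY5Y cells in 1% FBS given 10^-8 to 10^-5 M for 72 h, with H2O2 (0.5 mM) added for the last 24 h. LDH released into medium measured at 490 nm and normalized to vehicle cells without H2O2. Dunnett's test after one-way ANOVA.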

Data set [23] relates to SH-SY5Y. Description: Potentiation of H2O2-induced cytotoxicity against human SH-SY5Y cells at 10^-5 M after 72 hrs by LDH release assay. Particulars: 10 µM. Type of data set: cell-based. Summed up: as §4
Data set [24] relates to SH-SY5Y. Description: Potentiation of H2O2-induced cytotoxicity against human SH-SY5Y cells at 10^-6 to 10^-5 M after 24 hrs by MTT assay. Type of data set: cell-based.
Data set [25] concerns Mus musculus. Put plainly: Anticonvulsant activity in mouse assessed as current strength required to induce tonic hind-limb extension in 50% of the animals at 10 mg/kg, ip by maximal electroshock seizure threshold test (reference value: 6.05 to 8.13 mA). It is filed as functional.
The test system of data set [26] is Mus musculus. Description: Anticonvulsant activity in mouse assessed as increase in electroconvulsive threshold at 10 mg/kg, ip by maximal electroshock seizure threshold test relative to control. Type of data set: functional.
Data set [27] concerns Mus musculus. Put plainly: Analgesic activity in mouse assessed as decrease in time of paw licking during phase 1 at 21 mg/kg, ip measured for 5 mins by formalin test relative to control. The arrangement: scale not given: the % may be the effect or the level left. It is filed as functional. Summed up:
as §1

Data set [28] relates to Mus musculus. Description: Analgesic activity in mouse assessed as decrease in time of paw licking during phase 2 at 21 mg/kg, ip measured for 15 to 30 mins by formalin test relative to control. It is filed as functional. The arrangement: scale not given: the % may be the effect or the level left. In a few lines:
as §1

For data set [29], the system named is Mus musculus. Put plainly: Toxicity in mouse assessed as effect on spontaneous activity at 21 mg/kg, ip measured for 30 mins by photoresistor actometer relative to control. Particulars: in vivo, 0.5 h. Type of data set: organism-based. Summed up: as §2
The subject of data set [30] is Mus musculus. Description: Neurotoxicity in mouse assessed as motor impairment by measuring time of escaping from chimney at 21 mg/kg, ip measured for 60 secs (reference value: 8.87 +/- 1.79 secs). Type of data set: toxicity, organism-based. Particulars: in vivo, 1 min. Summed up:
as §3

Data set [31] relates to Mus musculus. Put plainly: Neurotoxicity in mouse assessed as motor impairment by measuring loss of coordination at 21 mg/kg, ip measured for 60 secs by chimney test relative to control. It is filed as toxicity, organism-based. The conditions noted are these: in vivo, 1 min. In a few lines:
as §3

Usually ED50 stands for the dose at which the effect has come halfway, by size or by number of responders. As usually defined, the TD50 is the 50% point of the dose-response relation for the toxic effect studied. `Cc1cccc(OCCOCCN2CCCC(O)C2)c1C.Cl` (stereo not drawn): in the data set on Mus musculus [1], the result was Active. Besides, the Activity result is “Non-Toxic” with Mus musculus [2]; “Non-Toxic” in the data set with Mus musculus [3]; “Non-Toxic” with Mus musculus [4]; 13.18 mA in the data set on Mus musculus [8]; 75.03% with Mus musculus [9]; 13.74% in the data set on Mus musculus [12]. The Activity in the data set with Mus musculus [13] was 64.59%; in the data set on Mus musculus [14], 14.98%; in the data set with Mus musculus [16], 0%; with HepG2 [17] it was “Non-Toxic”; in the data set with HepG2 [18] it was “Non-Toxic”; in data set [19], “Non-Toxic”. Also, the Activity result is listed as “Non-Toxic” in the data set with SH-SY5Y [20]; “Non-Toxic” with SH-SY5Y [21]; “Non-Toxic” in the data set on SH-SY5Y [22]; “Toxic” in the data set on SH-SY5Y [23]; “Toxic” in the data set on SH-SY5Y [24]. Moreover, in the data set with Mus musculus [5], the 50% effective dose (ED50) came out at 68.7 mg/kg. In addition, the TD50 at 1 min in data set [6] turned out to be 122 mg/kg. Further, the selectivity ratio in data set [7] is 1.77. The Time in the data set with Mus musculus [10] is reported as 564.8 s; in the data set with Mus musculus [15], 4.75 s. For the same compound, the outcome in the data set with Mus musculus [11] was inactive.

For the compound `Cc1cc(C)c(OCCCN2CCC(O)CC2)c(C)c1`, the result with Mus musculus [1] was Active. Besides, the Activity result is reported as “Non-Toxic” in the data set on Mus musculus [2]; 9.15 mA with Mus musculus [25]; 12.55% with Mus musculus [26]; 27.01% in the data set on Mus musculus [27]; 4.87% in the data set on Mus musculus [28]; 19.76% in the data set on Mus musculus [29]. In addition, the Activity is on record as 0% in the data set on Mus musculus [31], “Non-Toxic” in the data set with HepG2 [17], “Non-Toxic” with HepG2 [18] and “Non-Toxic” in [19]. The Time with Mus musculus [10] was determined as 275.4 s; with Mus musculus [30], 6.5 s. Further, the outcome in the data set with Mus musculus [11] was inactive.
